Test results taken from ChEMBL document CHEMBL4613248, “Twelfth-Position Deuteration of Nevirapine Reduces 12-Hydroxy-Nevirapine Formation and Nevirapine-Induced Hepatocyte Death” (J Med Chem, 2020).

What was measured:
[1] = test system: Hepatocyte; assay: Induction of change in CCAR2 protein expression in human primary hepatocytes at 10 uM incubated for 48 hrs by relative-quantitation label-free proteomics analysis relative to NVP; type: cell-based
In short: (§1)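 Cryoplateable pooled human hepatocytes (10 mixed-sex donors per pool; three pools), adhered overnight, then given fresh medium containing compound (10 μM), NVP (10 μM) or vehicle (0.1% DMSO) for 48 h. Lysate reduced (DTT) and alkylated (iodoacetamide), acetone-precipitated and digested with trypsin. Label-free Top10 nanoLC-MS with precursor ion area quantitation; unpaired t test P values, Cohen's d effect size.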

[2] = test system: Hepatocyte; assay: Induction of change in Gapdh protein expression in C57BL/6J mouse primary hepatocytes at 400 uM incubated for 8 hrs by relative-quantitation label-free proteomics analysis relative to NVP; type: cell-based
In short: (§2)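 Fresh primary hepatocytes from male C57BL/6J mice aged 8–13 weeks, adhered overnight, then given fresh medium containing compound (400 μM), NVP (400 μM) or vehicle (0.2% DMSO) for 8 h. Lysate reduced (DTT) and alkylated (iodoacetamide), acetone-precipitated and digested with trypsin. Label-free Top10 nanoLC-MS with precursor ion area quantitation; unpaired t test P values, Cohen's d effect size.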

[3] = test system: Hepatocyte; assay: Induction of change in Slc22a28 protein expression in C57BL/6J mouse primary hepatocytes at 400 uM incubated for 8 hrs by relative-quantitation label-free proteomics analysis relative to NVP; type: cell-based; in short: as §2
[4] = test system: Cytochrome P450; assay: Drug metabolism in human primary hepatocytes assessed as Cytochrome P450-mediated formation of 8-OHNVP at 10 uM incubated for 24 to 48 hrs by uHPLC-MS analysis; type: ADME, cell-based
In short: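 Cryoplateable pooled human hepatocytes (10 mixed-sex donors per pool, three lots), adhered overnight, then 10 μM substrate or vehicle (0.1% DMSO) for 24 or 48 h in InVitroGRO CP medium. Medium extracted with 50% acetonitrile, dried, reconstituted in methanol; uHPLC-Orbitrap MS/MS for monooxygenated metabolites, high-resolution MS for O-glucuronide.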

[5] = test system: Hepatocyte; assay: Induction of change in 5-Mar protein expression in C57BL/6J mouse primary hepatocytes at 400 uM incubated for 8 hrs by relative-quantitation label-free proteomics analysis relative to NVP; type: cell-based; in short: as §2
[6] = Drug metabolism in C57BL/6J mouse primary hepatocytes assessed as O-GlucNVP metabolite formation at 10 uM incubated for 24 hrs by uHPLC-MS analysis; type: ADME, cell-based, Hepatocyte
In short: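 Fresh hepatocytes from male C57BL/6J mice (8–13 weeks), adhered overnight, then 10 μM substrate or vehicle (0.1% DMSO) for 24 h. Medium extracted with acetonitrile (50% final), dried, reconstituted in methanol; uHPLC-Orbitrap targeted SIM plus PRM (monooxygenated metabolites) or high-resolution ions (O-glucuronides, 459.1510/462.1700 ±5 ppm); four experimental replicates.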

[7] = test system: Hepatocyte; assay: Induction of change in TM9SF1 protein expression in human primary hepatocytes at 10 uM incubated for 48 hrs by relative-quantitation label-free proteomics analysis relative to NVP; type: cell-based; in short: as §1
[8] = test system: Hepatocyte; assay: Induction of change in MSRA protein expression in human primary hepatocytes at 10 uM incubated for 48 hrs by relative-quantitation label-free proteomics analysis relative to NVP; type: cell-based; in short: as §1
[9] = test system: Hepatocyte; assay: Induction of change in DERA protein expression in human primary hepatocytes at 10 uM incubated for 48 hrs by relative-quantitation label-free proteomics analysis relative to NVP; type: cell-based; in short: as §1
[10] = biological target: T1, Cytochrome P450 2A6 (Homo sapiens, UniProt P11509); assay: Drug metabolism assessed as human CYP2A6-mediated formation of 12-OHNVP at 10 uM pre-incubated for 30 mins followed by addition of NADPH regenerating reagents by uHPLC-MS analysis; type: ADME; details: recombinant enzyme
T1 sequence (P11509 whole entry): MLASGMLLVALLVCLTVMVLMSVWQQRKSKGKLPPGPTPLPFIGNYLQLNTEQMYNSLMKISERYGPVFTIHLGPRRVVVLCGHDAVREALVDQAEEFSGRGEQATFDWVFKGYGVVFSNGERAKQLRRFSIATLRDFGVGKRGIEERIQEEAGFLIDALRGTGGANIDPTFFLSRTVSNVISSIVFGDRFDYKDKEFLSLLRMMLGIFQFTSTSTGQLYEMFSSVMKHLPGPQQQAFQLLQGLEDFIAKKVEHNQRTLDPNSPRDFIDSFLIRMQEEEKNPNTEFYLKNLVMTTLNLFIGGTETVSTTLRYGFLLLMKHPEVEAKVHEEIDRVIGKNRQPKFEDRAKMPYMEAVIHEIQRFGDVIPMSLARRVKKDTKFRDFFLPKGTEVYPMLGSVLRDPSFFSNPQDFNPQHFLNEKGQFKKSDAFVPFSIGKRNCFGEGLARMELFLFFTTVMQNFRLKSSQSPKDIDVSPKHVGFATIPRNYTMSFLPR
In short: (§3)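 Insect-cell microsomes with single cDNA-expressed human P450 (100 nM) in 0.1 M potassium phosphate; 10 μM substrate prewarmed 5 min at 37 °C with NADPH-regenerating system, reaction started by adding microsomes; 30 min at 37 °C, 0.1% DMSO. Stopped, dried, reconstituted in methanol; triple-quadrupole SRM (12-OH 283.1→223.0, 2-OH 283.1→160.9, 3-OH 283.1→241.9), peak height; three replicates, mean ± SD.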

[11] = biological target: T2, Cytochrome P450 2C8 (Homo sapiens, UniProt P10632); assay: Drug metabolism assessed as human CYP2C8-mediated formation of 12-OHNVP at 10 uM […] by uHPLC-MS analysis; type: ADME; details: recombinant enzyme; in short: as §3
T2 sequence (P10632 whole entry): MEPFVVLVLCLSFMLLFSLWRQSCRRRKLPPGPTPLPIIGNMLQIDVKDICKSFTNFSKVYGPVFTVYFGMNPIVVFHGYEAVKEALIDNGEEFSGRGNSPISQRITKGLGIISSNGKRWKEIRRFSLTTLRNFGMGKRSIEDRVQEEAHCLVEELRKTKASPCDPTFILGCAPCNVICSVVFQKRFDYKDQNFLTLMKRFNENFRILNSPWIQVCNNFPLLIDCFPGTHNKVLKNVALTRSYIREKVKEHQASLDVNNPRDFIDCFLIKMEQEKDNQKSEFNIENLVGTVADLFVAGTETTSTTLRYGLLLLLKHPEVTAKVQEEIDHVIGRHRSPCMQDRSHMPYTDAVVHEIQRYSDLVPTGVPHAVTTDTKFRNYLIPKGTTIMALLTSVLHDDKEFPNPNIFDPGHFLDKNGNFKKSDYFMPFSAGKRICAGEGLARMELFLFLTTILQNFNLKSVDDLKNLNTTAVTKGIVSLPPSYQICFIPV

[12] = test system: Hepatocyte; assay: Toxicity in C57BL/6J mouse primary hepatocytes assessed as reduction in cell viability by measuring EtBr-positive cell nuclei level at 400 uM incubated for 8 hrs by EtBr/AcrO staining based assay (reference value: 19%)
In short: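 Fresh male C57BL/6J mouse hepatocytes on collagen-coated coverslips, 400 μM compound or vehicle (0.2% DMSO) for 8 h; 10 μM staurosporine as positive control. Ethidium bromide/acridine orange costaining, imaging, percentage of EtBr-positive nuclei scored as dead cells; unpaired two-tailed t test.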

[13] = test system: Hepatocyte; assay: Induction of change in FUBP3 protein expression in human primary hepatocytes at 10 uM incubated for 48 hrs by relative-quantitation label-free proteomics analysis relative to NVP; type: cell-based; in short: as §1

For `[2H]C([2H])([2H])c1ccnc2c1NC(=O)c1cccnc1N2C1CC1`, the “fold change (FC)” value [1] was -2.05, the “fold change (FC)” value [2] was 1.4 and the “fold change (FC)” value [3] was -1.66. The Drug metabolism [4] was “Metabolite_Notdetected”, the “fold change (FC)” value [5] was -2.14 and the Drug metabolism [6] was “Metabolite_Detected”. For the same compound, the “fold change (FC)” value [7] was -1.86, the “fold change (FC)” value [8] was -2.05 and the “fold change (FC)” value [9] was -1.63. For the same compound, the Drug metabolism [10] was “Metabolite_Detected”, the Drug metabolism [11] was “Metabolite_Detected” and the Activity [12] was 36.8%. For the same compound, the “fold change (FC)” value [13] was -1.47.
